We go through 2 compounds from PMC5731780 (Structure (London, England : 1993), 2017).

Data set [1] deals with T1, Ub (Homo sapiens, UniProt P0CG48). Put plainly: NMR titration of 15N-labeled Ub. The data set is classed as binding.
Data set [2] relates to Rpn11 in purified proteasome. The data set is described as follows: Proteasome/Rpn11 inhibition assay. It is filed as biochemical, human. In short, it runs like this: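 Human erythrocyte proteasome was used with Ub4pep substrate: His6, four head-to-tail Ub repeats and a 30-mer peptide whose cysteine carried Oregon Green 488. Compounds were screened at 10 μM. IC50 came from 0–100 μM series in quadruplicate.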

The test system of another data set is CFTR ubiquitination. Put plainly: In vitro CFTR ubiquitination assay. It is filed as biochemical, yeast.
Data set [3] has as its target T2, Ub^72 (Homo sapiens, UniProt P0CG48). Put plainly: NMR titration of 15N-labeled Ub^72. It is filed as binding. A digest of the protocol: (§1)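 Unlabeled ubistatin was added in increasing amounts to 15N-labeled Ub variant in 20 mM phosphate (pH 6.8), 0.02% NaN3, 5% D2O at 23°. Binding was followed in 1H-15N HSQC or SOFAST-HMQC spectra. Signal shifts were quantified as CSPs and fitted against bound fraction to give Kd.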

Data set [4] concerns the target T3, Ub^R74A (Homo sapiens, UniProt P0CG48, R74A). Put plainly: NMR titration of 15N-labeled Ub^R74A. The data set is classed as binding. In short, it runs like this: as §1
Data set [5] addresses T4, Ub^R74E (Homo sapiens, UniProt P0CG48, R74E). Put plainly: NMR titration of 15N-labeled Ub^R74E. It is filed as binding. In short, it runs like this:
as §1

The target in a further data set is Ub^R42E (Homo sapiens, UniProt P0CG48, R42E). The data set is described as follows: NMR titration of 15N-labeled Ub^R42E. It is filed as binding. To be noted: read-out: Dissociation constant, Ub^R42E (NMR titration); Table 2. A digest of the protocol:
(§2)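 Ub point mutants were made by PCR mutagenesis of human wild-type Ub in pET3a, with DpnI digestion and sequence verification. Increasing amounts of unlabeled ubistatin were titrated into 15N-labeled protein in 20 mM phosphate pH 6.8, 0.02% NaN3, 5% D2O, at 23°. Signal shifts and attenuations were tracked in 1H-15N HSQC or SOFAST-HMQC spectra, and spectral perturbations were quantified at each titration step.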

Data set [6] concerns the target T5, Ub^R42E,R72E (Homo sapiens, UniProt P0CG48, R42E/R72E). The data set is described as follows: NMR titration of 15N-labeled Ub^R42E,R72E. It is filed as binding. A digest of the protocol:
as §2

In data set [7] the target is T1, Ub. The data set is described as follows: ubiB fluorescence anisotropy titration with Ub. It is filed as binding. The settings on record: read-out: Kd, Ub (fluorescence anisotropy). In short, it runs like this: (§3)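 Fluorescence anisotropy was measured at 21°C in PBS pH 7.4. ubiB was held at 1 μM for Ub2 titrations and 10 μM for Ub, while Ub or Ub2 was varied. Readings were taken in T-configuration, excitation 386 nm, emission 485 nm. Anisotropy change was fitted to a single-site binding model for Kd.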
On the technique in general: In fluorescence polarisation assays a small probe gives low polarisation when free and higher when bound to something large.

Data set [8] concerns the target T6, K48-Ub2 (Homo sapiens, UniProt P0CG48). Put plainly: ubiB fluorescence anisotropy titration with K48-Ub2. The data set is classed as binding. To be noted: read-out: Kd, K48-Ub2 (fluorescence anisotropy). In short, it runs like this:
as §3

The target of the next data set is K11-Ub2 (Homo sapiens, UniProt P0CG48). The data set is described as follows: ubiB fluorescence anisotropy titration with K11-Ub2. The data set is classed as binding. The settings on record: read-out: Kd, K11-Ub2 (fluorescence anisotropy). A digest of the protocol: as §3
The next data set has as its target K63-Ub2. The data set is described as follows: ubiB fluorescence anisotropy titration with K63-Ub2. It is filed as binding, human. The settings on record: read-out: Kd, K63-Ub2 (fluorescence anisotropy). A digest of the protocol:
as §3

The target of data set [9] is T1, Ub. The data set is described as follows: 15N T1 relaxation of Ub with ubistatin. The settings on record: mean (SD) over residues in structured regions. The data set is classed as binding. A digest of the protocol: (§4)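 15N T1 longitudinal relaxation measured with standard pulse sequences at 23°, 600 and 800 MHz with cryoprobes. 15N-labeled human Ub or K48-linked Ub2 was free or mixed with ubistatin in 20 mM phosphate buffer pH 6.8 with 0.02% (w/v) NaN3 and 5% D2O. Values are means with standard deviations averaged over residues in structured regions.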

The target of data set [10] is T2, Ub^72. The data set is described as follows: 15N T1 relaxation of Ub^72 with ubistatin. It is filed as binding. The settings on record: mean (SD). In short, it runs like this:
(§5)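 Human Ub and its point mutants were expressed from pET3a and made by PCR mutagenesis. Samples were in 20 mM phosphate buffer (pH 6.8) with 0.02% (w/v) NaN3 and 5% D2O. 15N T1 was measured at 23° on 600 and 800 MHz spectrometers with cryoprobes, using standard pulse sequences.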

The target of data set [11] is T3, Ub^R74A. The data set is described as follows: 15N T1 relaxation of Ub^R74A with ubistatin. The settings on record: mean (SD). The data set is classed as binding. A digest of the protocol: as §5
Data set [12] concerns the target T4, Ub^R74E. Put plainly: 15N T1 relaxation of Ub^R74E with ubistatin. To be noted: mean (SD). It is filed as binding. In short, it runs like this: as §5
For data set [13], the target named is T5, Ub^R42E,R72E. Put plainly: 15N T1 relaxation of Ub^R42E,R72E with ubistatin. It is filed as binding. To be noted: mean (SD). A digest of the protocol:
as §5

For data set [14], the target named is T6, K48-Ub2. The data set is described as follows: 15N T1 relaxation of K48-Ub2 with ubistatin. The data set is classed as binding. To be noted: mean (SD). A digest of the protocol: as §4
The target in data set [15] is T1, Ub. The data set is described as follows: SANS of Ub with ubiB. It is filed as binding. The settings on record: equimolar ubiB.
Data set [16] addresses T6, K48-Ub2. Put plainly: SANS of K48-Ub2 with ubiB. It is filed as binding. The settings on record: equimolar ubiB.
In data set [17] the target is T1, Ub. The data set is described as follows: NMR competition assay against ubiquilin-1 UBA domain for Ub. The data set is classed as binding. The settings on record: up to 3-fold molar excess.
For data set [18], the target named is T6, K48-Ub2. The data set is described as follows: NMR competition assay against ubiquilin-1 UBA domain for K48-Ub2. The data set is classed as binding.
A further data set concerns Ubp6. The data set is described as follows: Gel-based assay of K48-Ub2 disassembly by Ubp6. It is filed as biochemical, yeast.
The next data set has as its system Cezanne (OTUD7B). Put plainly: Gel-based assay of K11-Ub2 disassembly by Cezanne. The data set is classed as biochemical. The settings on record: stoichiometric ubiB.
Another data set relates to OTUB1. The data set is described as follows: Gel-based assay of K48-Ub2 disassembly by OTUB1. It is filed as biochemical. The settings on record: stoichiometric ubiB.
The test system of another data set is AMSH. The data set is described as follows: Gel-based assay of K63-Ub2 disassembly by AMSH. It is filed as biochemical. To be noted: stoichiometric ubiB.
For another data set, the system named is yeast 26S proteasome. The data set is described as follows: Gel-based assay of DUB activity of 26S proteasome. The data set is classed as biochemical.
A further data set deals with HeLa and RCC4 cells. The data set is described as follows: ubiB internalization in live cells by fluorescence microscopy. The data set is classed as cell-based, human. The settings on record: 10 μM ubiB, 6 hrs. In short, it runs like this:
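HeLa and RCC4 cells were grown in DMEM/10% FBS on glass-bottom dishes, exposed to 10 μM ubiB for 6 hrs, and washed three times in PBS. Plasma membrane was stained with Texas Red wheat germ agglutinin (1:500, 15 min). Live cells were imaged by confocal Z-stacks (63× oil), with 405 nm excitation for ubiB and 555 nm for the membrane probe.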

A further data set concerns HeLa cells. The data set is described as follows: Perturbation of the Ub landscape in cells. The data set is classed as cell-based, human.

“And” between values parts separate entries of the source, which are not always exact repeats. Equal values may be shown once.

With `O=S(=O)(O)c1cccc2cccc(Nc3ccccc3)c12` [ANS, 8-anilinonaphthalene-1-sulfonic acid, reference compound], the “CSPs in Ub upon titration” value on Ub [1] is reported as below 0.1 ppm.

Turning to `O=S(=O)(O)c1ccc2c(ccc3nn(-c4ccc(/C=C/c5ccc(-n6nc7ccc8cc(S(=O)(=O)O)ccc8c7n6)cc5S(=O)(=O)O)c(S(=O)(=O)O)c4)nc32)c1` [ubiB, Ubistatin B], in data set [2] (at 1 μM ubiB), the inhibition of deubiquitination is around 50%. Besides, the IC50 (usually the midpoint of a concentration-inhibition curve) was 1.1 µM and 1 µM in data set [2] (read-out: IC50, DUB activity of Rpn11 in purified proteasome, deubiquitination); ~10 µM and 10 µM in the data set with CFTR ubiquitination (read-out: IC50, CFTR ubiquitination, titration of ubiB). Also, the “concentration required for complete inhibition of ubiquitination” value in the data set with CFTR ubiquitination was at least 100 µM. For the same compound, in the data set on CFTR ubiquitination (100 μM compound, 26°C, 60 min), the “CFTR protein modified (ubiquitinated), DMSO control = 100%” value turned out to be 18±2%. Also, the inhibition of ubiquitination with CFTR ubiquitination (at 1 μM ubiB) was 5-10%. The Kd on Ub [1] (read-out: Dissociation constant, Ub (NMR titration), Table 2) is 11.3 µM; on Ub^72 [3] (read-out: Dissociation constant, Ub^72 (NMR titration), Table 2) it was 73.1 µM; at Ub^R74A [4] (read-out: Dissociation constant, Ub^R74A (NMR titration), Table 2), 40.3 µM; at Ub^R74E [5] (read-out: Dissociation constant, Ub^R74E (NMR titration), Table 2), 67.6 µM; at Ub^R42E, 396 µM; on Ub^R42E,R72E [6] (read-out: Dissociation constant, Ub^R42E,R72E (NMR titration), Table 2), above 1000 µM. Besides, the Kd was determined as 14 ± 1.6 µM at Ub [7], 0.264 ± 0.023 µM on K48-Ub2 [8], 1.83 ± 0.05 µM at K11-Ub2 and 4.88 ± 0.22 µM at K63-Ub2. Moreover, the “direct binding to 15N Ub by CSPs” value at Ub [1] (starting Ub 1 mM) is “produced CSPs in and around Ub's hydrophobic patch”. For the same compound, at Ub^72 [3], the “decrease in binding affinity, Ub^72 vs Ub” value turned out to be 6 fold. Besides, on Ub^R74A [4], the “weakening of ubiB binding, Ub^R74A vs Ub” value was determined as 3.5 fold. Further, the “weakening of ubiB binding, Ub^R74E vs Ub” value on Ub^R74E [5] is given as 6 fold. In addition, the “binding to Ub^R42E,R72E” value at Ub^R42E,R72E [6] is reported as “only negligible CSPs”. The “15N T1 of Ub in the presence of ubistatin” value at Ub [9] turned out to be 660 ± 25 ms. Also, the “15N T1 of Ub^72 in the presence of ubistatin” value at Ub^72 [10] is on record as 482 (28) ms. Further, the “15N T1 of Ub^R74A in the presence of ubistatin” value on Ub^R74A [11] is reported as 544 (26) ms. The “15N T1 of Ub^R74E in the presence of ubistatin” value on Ub^R74E [12] is on record as 556 (28) ms. For the same compound, the “15N T1 of Ub^R42E,R72E in the presence of ubistatin” value on Ub^R42E,R72E [13] was 493 (27) ms. In addition, the “15N T1 of K48-Ub2 in the presence of ubistatin” value on K48-Ub2 [14] is 942 (66) ms. The “Radius of gyration (Rg) of Ub + ubiB” value on Ub [15] is recorded as 17.4 (0.1) Å. The “Radius of gyration (Rg) of K48-Ub2 + ubiB” value on K48-Ub2 [16] was 20.1 (0.1) Å. Also, on Ub [17], the “competition with UBA for binding to Ub” value is “outcompetes UBA for binding to Ub”. Also, at K48-Ub2 [18], the “competition with UBA for binding to K48-Ub2” value is reported as “outcompeted UBA for binding to K48-Ub2”. In addition, the “effect on disassembly of K48-Ub2 by Ubp6” value in the data set on Ubp6 is listed as “concentration-dependent effect”. In the data set on Cezanne (OTUD7B), the “disassembly of K11-Ub2 by Cezanne (OTUD7B)” value was “prevented”. Also, the “disassembly of K48-Ub2 by OTUB1” value with OTUB1 was “prevented”. In the data set on AMSH, the “disassembly of K63-Ub2 by AMSH” value is “prevented”. Further, the “disassembly of K11-Ub6+ by 26S proteasome” value in the data set on yeast 26S proteasome (20 hr time course) is given as “only trace amounts of cleavage intermediates appeared”. For the same compound, the “processing of Ubch5b-Ubn by 26S proteasome” value in the data set on yeast 26S proteasome (K11, K48, K63 linkage-specific antibodies) is reported as “preserved all three linkage types”. Moreover, the “toxicity judged by cell morphology” value in the data set with HeLa and RCC4 cells is on record as “not toxic”. For the same compound, in the data set with HeLa and RCC4 cells (no chemical permeabilization), the “cell internalization” value was “distinct ubiB fluorescence at and within the boundaries of the fluorescently labeled plasma membrane”. Further, the “Ub conjugates below 70 kDa” value with HeLa cells (2 μM ubiB, 8 hrs) is listed as “greatly diminished”. Also, the “Ub conjugates, RIPA lysis, Western blot” value in the data set on HeLa cells (6 hrs ubiB treatment) was “increases the amount of Ub conjugates”.
